In ChEMBL document CHEMBL4346736, “Anti-proliferative activity and structure-activity relationship of honokiol derivatives” (Bioorg Med Chem, 2019):

Experiments:
HepG2 [1] = experiment: Antiproliferative activity against human HepG2 cells after 24 hrs by MTT assay; type: functional, cell-based; conditions: HepG2, 24 h
K562 [2] = experiment: Antiproliferative activity against human K562 cells after 24 hrs by MTT assay; type: functional, cell-based; conditions: K562, 24 h
[3] = Antiproliferative activity against […] cells after 24 hrs by MTT assay; type: functional, cell-based; conditions: LL/2, 24 h
A549 [4] = experiment: Antiproliferative activity against human A549 cells by MTT assay; type: functional, cell-based
Procedure, shortened: (§1)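 Cells from the Institute of Cell Biology, CAS (Shanghai), grown in RPMI-1640 with 10% FBS and 100 U/mL penicillin-streptomycin at 37 °C under 5% CO2. Cells were exposed to compounds for 48 h, and viability was read by MTT (or MTS). IC50, the concentration giving 50% inhibition, was calculated by the Logit method. Data are representative of 3 independent experiments.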

[5] = Partition coefficient, log P of the compound; type: physicochemical; conditions: octanol/water
[6] = Antiproliferative activity against human SPCA1 cells after 24 hrs by MTT assay; type: functional, cell-based; conditions: SPCA1, 24 h
K562 [7] = experiment: Antiproliferative activity against human K562 cells by MTT assay; type: functional, cell-based; procedure, shortened: as §1
A549 [8] = experiment: Antiproliferative activity against human A549 cells after 24 hrs by MTT assay; type: functional, cell-based; conditions: A549, 24 h
A2780 = experiment: Antiproliferative activity against human A2780 cells after 24 hrs by MTT assay; type: functional, cell-based; conditions: A2780, 24 h
[9] = Antiproliferative activity against human SPCA1 cells by MTT assay; type: functional, cell-based
HeLa = experiment: Antiproliferative activity against human HeLa cells; type: functional, cell-based
HepG2 [10] = experiment: Antiproliferative activity against human HepG2 cells after 72 hrs by MTT assay; type: functional, cell-based; conditions: HepG2, 72 h
[11] = Antiproliferative activity against mouse C26 cells; type: functional, cell-based
[12] = Selectivity index, ratio of IC50 for HUVEC to IC50 for human K562 cells; type: toxicity; conditions: HUVEC versus K562 cells, read-out: Ratio IC50
Procedure, shortened: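 K562 tumor cells and HUVEC grown in RPMI-1640 with 10% FBS and penicillin-streptomycin at 37 °C under 5% CO2. Viability was read by MTT or MTS assay, with tumor cells exposed to compounds for 48 h. IC50 values came from the Logit method across 3 independent experiments. The index is HUVEC IC50 divided by K562 IC50.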

K562 [13] = experiment: Antiproliferative activity against human K562 cells after 48 hrs by MTT assay; type: functional, cell-based; conditions: K562, 48 h; procedure, shortened: as §1
HepG2 [14] = experiment: Antiproliferative activity against human HepG2 cells after 48 hrs by MTT assay; type: functional, cell-based; conditions: HepG2, 48 h; procedure, shortened: as §1
HCT-116 = experiment: Antiproliferative activity against human HCT116 cells after 72 hrs by MTT assay; type: functional, cell-based; conditions: HCT-116, 72 h

Structure (SMILES) | IC50 (HepG2 [1]) [µM] | IC50 (K562 [2]) [µM] | IC50 [3] [µM] | IC50 (A549 [4]) [µM] | logP [5] | IC50 [6] [µM] | IC50 (K562 [7]) [µM] | IC50 (A549 [8]) [µM] | IC50 (A2780) [µM] | IC50 [9] [µM] | IC50 (HeLa) [µM] | IC50 (HepG2 [10]) [µM] | IC50 [11] [µM] | selectivity ratio [12] | IC50 (K562 [13]) [µM] | IC50 (HepG2 [14]) [µM] | IC50 (HCT-116) [µM]
C=CCc1ccc(O)c(-c2cc(C=O)c(O)c(CC=C)c2)c1 | 20.2 | 11.6 | 31.3 | 49 | 4.51 | 37.3 | 19.7 | 34.1 | 17.8 | 22.8 | – | – | – | – | – | – | –
C=CCc1ccc(O)c(-c2ccc(O)c(CC=C)c2)c1 [HONOKIOL] | 32.9 | 22.1 | 65.3 | 29.7 | 5 | 37.3 | 28.4 | 34.1 | – | 41.3 | 62 | 33.9 | 65.1 | 2.2 | 23.9 | 34.3 | 19.1
